The results in this text go back to the RNAGym collection of RNA variant scans (doi:10.1038/nmeth.2970).

In general, Kd refers to the free concentration of one partner at which half of the binding sites on the other are occupied at equilibrium, for simple one-to-one binding.

B1: GFP aptamer (parent)
chain: GCUUCUGGACUGCGAUGGGAGCACGAAACGUCGUGGCGCAAUUGGGUGGGGAAAGUCCUUAAAAGAGGGCCACCACAGAAGC

Variants of B1 are the subject of this series. Kind of series: HiTS-RAP. The settings on record: with EGFP. The gist of the method:
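Aptamer DNA templates carrying a T7 promoter and ter site were sequenced on an Illumina GAIIx flowcell, then transcribed in situ by T7 RNA polymerase and halted by GST-Tus (30 minutes, 37°C). Clusters were imaged after 30-minute room-temperature equilibration with EGFP-mOrange at 0.04 nM to 625 nM in fivefold steps. Intensities were decay-corrected, normalised to sequencing intensity and averaged per sequence. Kd came from weighted Hill fits per lane, geometrically averaged over three lanes, with non-rising sequences set to 125 nM.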
With GCUUCUGGAUUGCGAUGGGAGCACGAAACGUUGUGGCGCAAUUGGGUGGGGAAAGUCCUUAAAAGAGGGCCACCACAGAAGC, the Kd worked out at 6.54 nM. To GCUUCUGGAUUGCGAUGGGAGCACGAGACGUCGUGGCGCAAUUGGGUGGGGAAAGUCCUUAAAAGAGGGCCACCACAGAAGC belongs 3.1 nM; to GCUUCUGGACUGUGAUGGGAGCACGAAACGUCGUGGCGCAAUUGGGUGGGGAAAGUCCUUAAAAGAGGGCCACUACAGAAGC, 17.4 nM; to GCUUCUGGACUGCGACGGGAGCACGAAGCGUCGUGGCGCAAUUGGGUGGGGAAAGUCCUUAAAAGAGGGCCACCACAGAAGC, 4.74 nM.

As for GCUUCUGGACCGCGAUGGGAGCACGAAACGUCGUGGCGCAAUUGGGUGGGGAAAGUCCUUAAAAGAGGGCCAUCACAGAAGC, the Kd is 44.7 nM. To GCUUCUGGAUUGCAAUGGGAGCACGAAACGUCGUGGCGCAAUUGGGUGGGGAAAGUCCUUAAAAGAGGGCCACCACAGAAGC belongs 6.22 nM; to GCUUCUGGAUUGCGAUGGGAGCACGAAACGUCGUGGCGCAAUUGGGUGGGGAAAGUCCUUAAAAGAGGGCCAUCACAGAAGC, 5.31 nM; to GCUUCUGGACCGCGAUGGGAGCACGAGACGUCGUGGCGCAAUUGGGUGGGGAAAGUCCUUAAAAGAGGGCCACCACAGAAGC, 3.8 nM.

Regarding GCUUCUGGACUGCAAUGGGAGCACGAAGCGUCGUGGCGCAAUUGGGUGGGGAAAGUCCUUAAAAGAGGGCCACCACAGAAGC, the Kd turned out to be 4.8 nM.

For the variant GCUUCUGGACUGCUAUGGGAGCACGAAACGUCGUGGCGCAAUUGGGUGGGGAAAGUCCUUAAAAGAGGGCCACCACAGAAGC, the Kd came to 4.92 nM. The result for GCUUCUGGACUGCAAUGGGAGCACGAAACGUCGUGGCGCAAUUGGGUGGGGAAAGUCCUUAAAAGAGGGCCACCACAGAAGC reads 7.34 nM; that for GCUUCUGGACUGCCAUGGGAGCACGAAACGUCGUGGCGCAAUUGGGUGGGGAAAGUCCUUAAAAGAGGGCCACCACAGAAGC, 25.1 nM; that for GCUUCUGGACUGUGAUGGGAGCACGAAACGUCGUGGCGCAAUCGGGUGGGGAAAGUCCUUAAAAGAGGGCCACCACAGAAGC, 8.72 nM. The result for GCUUCUGGACUGUGAUGGGAGCACGAAACGUCGUGGCGCAAUUGGGUGGGGAAAGUCCUUAAAAGAGGGUCACCACAGAAGC reads 2.02 nM; that for GCUUCUGGAUUGCGAUGGGAGCACGAAACGUCGUGGCGCAAUUGGGUGGGGAAAGUCCUUAAAAGAGGGCCACCACGGAAGC, 36 nM; that for GCUUCUGGACUGUGAUGGGAGCACGAAACGUCGUGGCGCAGUUGGGUGGGGAAAGUCCUUAAAAGAGGGCCACCACAGAAGC, 10 nM. To GCUUCUGGACCGCGAUGGGAGCACGAAACGUCGUGGCGCGAUUGGGUGGGGAAAGUCCUUAAAAGAGGGCCACCACAGAAGC belongs 4.63 nM; to GCUUCUGGACUGCGGUGGGAGCACAAAACGUCGUGGCGCAAUUGGGUGGGGAAAGUCCUUAAAAGAGGGCCACCACAGAAGC, 2.42 nM; to GCUUCUGGACUGUGAUGGGAGCACGAAACGUCGUGGCGCAAUUGGGUGGGGAAAGUCCUUAAAAGAGGGCCACCACAGAAGC, 4.53 nM. For the variant GCUUCUGGACUGGGAUGGGAGCACGAAACGUCGUGGCGCAAUUGGGUGGGGAAAGUCCUUAAAAGAGGGCCACCACAGAAGC, the Kd worked out at 6.37 nM. To GCUUCUGGACUGAGAUGGGAGCACGAAACGUCGUGGCGCAAUUGGGUGGGGAAAGUCCUUAAAAGAGGGCCACCACAGAAGC belongs 14.6 nM; to GCUUCUGGACUGUGAUGGGAGCACGAAACGUCGUGGCGCGAUUGGGUGGGGAAAGUCCUUAAAAGAGGGCCACCACAGAAGC, 3 nM. The result for GCUUCUGGACUGCGAUGGCAGCACGAAACGUCGUGGCGCAAUUGGGUGGGGAAAGUCCUUAAAAGAGGGCCACCACAGAAGC reads no less than 125 nM; that for GCUUCUGGACUGCGAUGGUAGCACGAAACGUCGUGGCGCAAUUGGGUGGGGAAAGUCCUUAAAAGAGGGCCACCACAGAAGC, no less than 125 nM. With GCUUCUGGACUGCGAUGGAAGCACGAAACGUCGUGGCGCAAUUGGGUGGGGAAAGUCCUUAAAAGAGGGCCACCACAGAAGC, the Kd stood at 48.3 nM. The result for GCUUCUGGACUGUGAUGGGAGCACGAAGCGUCGUGGCGCAAUUGGGUGGGGAAAGUCCUUAAAAGAGGGCCACCACAGAAGC reads 3.77 nM.

Take GCUUCUGGACUGCAAUGGGAGCACGGAACGUCGUGGCGCAAUUGGGUGGGGAAAGUCCUUAAAAGAGGGCCACCACAGAAGC: the Kd amounted to 7.76 nM.

For GCUUCUGGACUGCAAUGGGAGCACGAAACGUUGUGGCGCAAUUGGGUGGGGAAAGUCCUUAAAAGAGGGCCACCACAGAAGC, the Kd was 15.4 nM. The result for GCUUCUGGACUGCGAUGGGGGCGCGAAACGUCGUGGCGCAAUUGGGUGGGGAAAGUCCUUAAAAGAGGGCCACCACAGAAGC reads 1.51 nM; that for GCUUCUGGAUUGCGAUGGGAGCACGAAAUGUCGUGGCGCAAUUGGGUGGGGAAAGUCCUUAAAAGAGGGCCACCACAGAAGC, 3.83 nM; that for GCUUCUGGACAGCGAUGGGAGCACGAAACGUCGUGGCGCAAUUGGGUGGGGAAAGUCCUUAAAAGAGGGCCACCACAGAAGC, 4.13 nM. The result for GCUUCUGGACCGCGAUGGGAGCACGAAACGUCGUGGCGCAAUUGGGUGGGGAAAGUCCUUAAAAGAGGGCCACCACAGAAGC reads 24.2 nM; that for GCUUCUGGACGGCGAUGGGAGCACGAAACGUCGUGGCGCAAUUGGGUGGGGAAAGUCCUUAAAAGAGGGCCACCACAGAAGC, 3.81 nM.
